This note sets out measurements from ChEMBL document CHEMBL3351262, “Design and synthesis of new benzimidazole-carbazole conjugates for the stabilization of human telomeric DNA, telomerase inhibition, and their selective action on cancer cells” (J Med Chem, 2014).

Test [1] can be described thus: Binding affinity to human Hum21 [5'-G3(T2AG3)3-3'] G-quadruplex DNA at 0.4 uM in 10 mM pH 7.4 Tris-Hcl buffer containing 0.1 mM EDTA and 0.1 mM NaCl by fluorescence spectroscopy.
Test [2] is described as follows: Binding affinity to human Hum21 [5'-G3(T2AG3)3-3'] G-quadruplex DNA at 0.4 uM in 10 mM pH 7.4 Tris-Hcl buffer containing 0.1 mM EDTA and […] by fluorescence spectroscopy.
The test system of test [3] is Calf thymus DNA. In words: Binding affinity to calf thymus DNA at 0.4 uM in 10 mM pH 7.4 Tris-Hcl buffer containing 0.1 mM EDTA and 40 mM NaCl by fluorescence spectroscopy. Type of test: nucleic-acid assay. Conditions: Bos taurus. The method in brief:
(§1)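 CT DNA was in the same Tris/EDTA buffer with 40 mM NaCl. 0.4 μM ligand was titrated with preformed DNA, incubated 10 min at 20 °C, and excited at 300 or 330 nm. Kd and binding stoichiometry n came from the emission titration.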

Test [4] is described as follows: Displacement of thiazole orange from human Hum21 [5'-G3(T2AG3)3-3'] G-quadruplex DNA in presence of 10 mM pH 7.4 Tris-Hcl buffer containing 0.1 mM EDTA and […] by fluorescent intercalator displacement assay.
Test [5] is described as follows: Displacement of thiazole orange from calf thymus double stranded DNA in presence of 10 mM pH 7.4 Tris-Hcl buffer containing 0.1 mM EDTA and […] by fluorescent intercalator displacement assay. Set-up: species or system Bos taurus.
Test [6] can be described thus: Displacement of thiazole orange from telomeric duplex DNA (unknown origin) in presence of 10 mM pH 7.4 Tris-Hcl buffer containing 0.1 mM EDTA and […] by fluorescent intercalator displacement assay.
For test [7], the species on record is Homo sapiens. In words: Binding affinity to human Hum21 [5'-G3(T2AG3)3-3'] G-quadruplex DNA in 10 mM pH 7.4 Tris-Hcl buffer containing 0.1 mM EDTA and […] by CD spectroscopy.
Test [8] is filed under the species Homo sapiens. The experiment in a line: Binding affinity to human Hum21 [5'-G3(T2AG3)3-3'] G-quadruplex DNA assessed as change in melting temperature in 10 mM pH 7.4 Tris-Hcl buffer containing 0.1 mM EDTA and 0.1 mM NaCl […] (reference value: 7 to 10 degC).
Test [9] is filed under the species Homo sapiens. In words: Binding affinity to human Hum21 [5'-G3(T2AG3)3-3'] G-quadruplex DNA assessed as change in melting temperature in 10 mM pH 7.4 Tris-Hcl buffer containing 0.1 mM EDTA and […] measured after 12 hrs by UV-Vis absorption sperctrometry (reference value: 7 to 13 degC).
Test [10] deals with Calf thymus DNA. In words: Binding affinity to calf thymus DNA in 10 mM pH 7.4 Tris-Hcl buffer containing 0.1 mM EDTA and 40 mM NaCl by fluorescence spectroscopy. The format is nucleic-acid assay, Bos taurus. The method in brief:
as §1

Test [11] can be described thus: Selectivity index, ratio of Kd for calf thymus DNA to Kd for human Hum21 [5'-G3(T2AG3)3-3'] G-quadruplex DNA. The method in brief:
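Selectivity is the ratio of fluorescence-titration Kd for CT DNA (Tris-HCl pH 7.4, 40 mM NaCl, 0.1 mM EDTA) to Kd for preformed Hum21 G4 DNA (Tris-HCl pH 7.4, 0.1 M NaCl/KCl, 0.1 mM EDTA).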

For test [12], the target named is T1, Telomerase reverse transcriptase (Homo sapiens, UniProt O14746). The experiment in a line: Inhibition of telomerase isolated form human A549 cells by TRAP-LIG assay.
T1 sequence (O14746 whole entry): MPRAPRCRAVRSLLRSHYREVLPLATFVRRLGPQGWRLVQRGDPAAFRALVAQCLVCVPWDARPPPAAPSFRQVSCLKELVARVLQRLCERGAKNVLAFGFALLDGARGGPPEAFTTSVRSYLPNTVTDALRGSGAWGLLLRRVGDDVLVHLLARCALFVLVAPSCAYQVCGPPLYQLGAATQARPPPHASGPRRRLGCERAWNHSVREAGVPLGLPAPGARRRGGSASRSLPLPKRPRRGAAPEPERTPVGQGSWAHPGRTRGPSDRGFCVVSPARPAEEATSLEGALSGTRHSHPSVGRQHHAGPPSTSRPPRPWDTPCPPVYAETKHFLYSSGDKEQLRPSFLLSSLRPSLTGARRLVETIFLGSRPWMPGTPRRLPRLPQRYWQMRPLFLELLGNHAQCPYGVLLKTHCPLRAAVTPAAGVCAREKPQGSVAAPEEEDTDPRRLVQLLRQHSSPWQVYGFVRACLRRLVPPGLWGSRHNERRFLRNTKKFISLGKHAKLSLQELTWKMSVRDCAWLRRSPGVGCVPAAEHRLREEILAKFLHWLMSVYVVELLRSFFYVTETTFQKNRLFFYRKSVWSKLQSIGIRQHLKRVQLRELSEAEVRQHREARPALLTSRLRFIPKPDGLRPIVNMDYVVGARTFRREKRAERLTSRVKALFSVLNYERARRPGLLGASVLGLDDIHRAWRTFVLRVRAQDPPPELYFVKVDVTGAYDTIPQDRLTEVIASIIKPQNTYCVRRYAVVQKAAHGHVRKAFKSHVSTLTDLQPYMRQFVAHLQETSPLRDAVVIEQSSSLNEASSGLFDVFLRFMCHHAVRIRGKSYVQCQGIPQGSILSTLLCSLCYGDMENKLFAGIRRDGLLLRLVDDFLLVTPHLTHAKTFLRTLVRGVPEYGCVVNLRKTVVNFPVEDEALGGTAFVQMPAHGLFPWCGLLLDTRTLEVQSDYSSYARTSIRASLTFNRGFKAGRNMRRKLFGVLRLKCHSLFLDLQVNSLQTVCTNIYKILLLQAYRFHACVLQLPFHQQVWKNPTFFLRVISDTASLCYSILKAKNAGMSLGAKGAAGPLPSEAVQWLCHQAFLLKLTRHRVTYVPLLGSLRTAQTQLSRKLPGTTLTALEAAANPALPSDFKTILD
The subject of a further test is HeLa. In words: Cytotoxicity against human HeLa cells at 2 and 5 uM after 15 days by MTT assay. Background: Formazan colour is commonly taken as a measure of viable cells.
Test [13] addresses T1, Telomerase reverse transcriptase. In words: Total inhibition of telomerase isolated form human A549 cells by TRAP-LIG assay.
A further test deals with HEK-293T. In words: Cytotoxicity against transformed HEK293T cells at 2 and 5 uM after 15 days by MTT assay. Conditions: Homo sapiens.
In test [14] the test system is Calf thymus DNA. In words: Binding affinity to calf thymus DNA in 10 mM pH 7.4 Tris-Hcl buffer containing 0.1 mM EDTA and 40 mM NaCl by CD spectroscopy. Conditions: Bos taurus.
Test [15] is described as follows: Binding affinity to human Hum21 [5'-G3(T2AG3)3-3'] G-quadruplex DNA at 5 uM in 10 mM pH 7.4 Tris-Hcl buffer containing 0.1 mM EDTA and 0.1 M KCl by UV-Vis absorption sperctrometry.
Test [16] in a line: Binding affinity to human Hum21 [5'-G3(T2AG3)3-3'] G-quadruplex DNA at 5 uM in 10 mM pH 7.4 Tris-Hcl buffer containing 0.1 mM EDTA and 0.1 M NaCl by UV-Vis absorption sperctrometry.

Activity calls are given as the source filed them. No cut-off for these calls is given here.

For the compound `CN1CCN(CCCCn2c3ccc(-c4nc5cc(-c6nc7cc(N8CCN(C)CC8)ccc7[nH]6)ccc5[nH]4)cc3c3cc(-c4nc5cc(-c6nc7cc(N8CCN(C)CC8)ccc7[nH]6)ccc5[nH]4)ccc32)CC1`, the Kd in test [1] is 180 nM; in test [2], 150 nM; with Calf thymus DNA [10] it was 89000 nM; in test [15] it was 230 nM; in test [16] it was 380 nM. For the same compound, the outcome in the test on Calf thymus DNA [3] was inactive. Moreover, the DC50 was 1360 nM in [4], “Not Active” in [5] and “Not Active” in test [6]. Further, the outcome in the test filed under Homo sapiens [7] and with Calf thymus DNA [14] was Active. In addition, the ΔTm in the test filed under Homo sapiens [8] and in the test filed under Homo sapiens [9] was 10 °C in each case. Also, the Ratio in test [11] was determined as 234. The compound further returned an IC50 in test [12] of 1800 nM. The inhibition entry with HeLa and with HEK-293T was “Active” throughout. Besides, the concentration giving total telomerase inhibition in test [13] came to 3 µM.

As to `CN1CCN(CCCCn2c3ccc(-c4nc5cc(N6CCOCC6)ccc5[nH]4)cc3c3cc(-c4nc5cc(N6CCOCC6)ccc5[nH]4)ccc32)CC1`, the Kd in test [1] was determined as 190 nM; with Calf thymus DNA [10] it was 312000 nM; in test [15], 330 nM; in [16], 480 nM. The outcome in the test on Calf thymus DNA [3] and in the test on Calf thymus DNA [14] was inactive. For the same compound, the DC50 in [4] was 1010 nM; in test [5] it was “Not Active”; in test [6], “Not Active”. In addition, in the test filed under Homo sapiens [7], the result was Active. The values for the ΔTm in the test listed under Homo sapiens [8] and in the test listed under Homo sapiens [9] were 8 °C and 7 °C, respectively. Besides, in [11], the Ratio worked out at 650. For the same compound, 1600 nM corresponded to half-maximal inhibition in test [12] (IC50). Also, the inhibition result in the test on HeLa and with HEK-293T was “Active” throughout. This compound registered a concentration giving total telomerase inhibition in test [13] of 3 µM.

For orientation: Kd means the constant that tells how readily two partners part at equilibrium. Higher therefore signals a looser complex. What is called ΔTm is the change in melting temperature against a reference sample. In general, IC50 refers to the midpoint of a concentration-inhibition curve.
